Experimental data taken from PubChem BioAssay.
Results filed as inconclusive are left out. Activity calls are given as the source filed them.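 The calls were made as follows, unless noted: active = RAM network inhibition above 8.4% in each of two replicates, 3 SD over the compound average; inconclusive = above 8.4% inhibition in only one replicate; inactive = 8.4% inhibition or less in each replicate.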

Legend:
[1] = S. cerevisiae growth inhibition in permissive medium (OD615), pilot counter-assay for S. cerevisiae lifespan shortening project, permissive growth control (AID 705;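 active = growth inhibition above 25% in both replicates, a cutoff set 3 SD above the mean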); conditions: OD615, 24 h, at 10 µM, active compounds read high
How it was run: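 assay system = Saccharomyces cerevisiae strain carrying genetically modified DeaD replicative-lifespan system | medium = SC raffinose/galactose permissive medium | dosing = 10 µM single dose, 0.25% DMSO | schedule = 24 h compound exposure at 30 °C after 4 h pre-growth | measured by = OD at 615 nm | read-out basis = growth inhibition from lowered OD615 after 24 h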

[2] = S. cerevisiae growth inhibition in restrictive medium, OD615, pilot screen, restrictive growth control, yeast lifespan reduction project (AID 706;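 active = growth inhibition above a set limit, 3 SD over mean compound inhibition, in both replicates, cut at about 43% in these data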;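 also: modified DeaD lifespan yeast strain shifted to restrictive glucose medium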); conditions: OD615, 48 h, at 10 µM, active compounds read high
How it was run: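 Buffer or medium: CSMM-D glucose medium. Material: genetically modified Saccharomyces cerevisiae, DeaD replicative lifespan assay strain. Times: 48 h compound exposure at 30 °C. Measured by: optical density at 615 nm.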

[3] = doxorubicin toxicity protection in MRP-1 cells – H69AR cells, CellTiter-Glo, duplicate, MRP-1 activator project, pilot screen (AID 807;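 active = viability increase at or above a cutoff of the median across tested compounds plus 3 SD, cut at about 8.5% in these data, passing the limit was not always enough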;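 also: compound pretreatment 18-22 h then 72 h combined with doxorubicin; 0% = doxorubicin alone and 100% = vehicle without doxorubicin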); conditions: H69AR viability with doxorubicin, CellTiter-Glo luminescence; at 10 µM; active compounds read high
[4] = viability of HCT116 without oncogenic beta-catenin – human colon tumor cells, pilot screen (AID 823;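 active = cell viability at or below a set limit in both duplicate runs, the limit being the all-compound median minus 4 SD, cut at about 23% in these data, passing the limit was not always enough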;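 also: 0% = wells killed by 20 µM Hyamine and 100% = untreated DMSO cell wells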); conditions: HCT116 beta-catenin knockout viability, CellTiter-Glo, 60 h; at 10 µM; active compounds read low
[5] = viability of PTEN-null HCT116 cells – cell-based, HCT116 clonal line, CellTiter-Glo, pilot screen (AID 824;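 active = viability at or below 27.92% in each of two runs, the all-compound median minus 4 SD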;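 also: 0% = 20 µM Hyamine control and 100% = vehicle cell control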); conditions: HCT116 PTEN-deleted viability, 60 h, at 10 µM, active compounds read low
[6] = RAM pathway blockade in budding yeast – dse1pr::URA3 reporter, 5-FOA selection, pilot screen (AID 869;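 active = inhibition over a set limit, the all-compound mean plus 3 SD, in both replicate runs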;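 also: 0% = DMSO wells with no growth and 100% = 10 µM 1-NA-PP1 with full growth; RAM network block rescues cells from 5-FOA so hits raise OD615 growth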); conditions: S. cerevisiae dse1pr::URA3 5-FOA growth, OD615, 2 d; at 10 µM; active compounds read high; strain carries analog-sensitive mutant Cbk1 kinase
[7] = RAM signaling pathway blockade in yeast – S. cerevisiae, Pdr1DBD-CYC8 efflux-inhibited sensitized strain, primary screen (AID 1298);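 also: 0% = DMSO untreated cells without growth and 100% = 10 µM 1-NA-PP1 full growth; higher means more yeast growth rescued from 5-FOA killing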; conditions: S. cerevisiae cbk1-as DSE1-URA3 strain, 5-FOA growth OD615, 2 d; at 50 µM; active compounds read high

O=c1nc2s/c(=C\c3ccco3)c(=O)n2nc1Cc1ccccc1
inactive: growth inhibition [1] -15.4% | growth inhibition [2] -3.2% | viability increase [3] -2.41% | viability [4] 97.7% | viability [5] 94.8% | inhibition [6] 2.04% | RAM network inhibition [7] 4.31%

CCOC(=O)C1=C(N)OC2=C(C(=O)CCC2)C1c1cccs1 (configuration not stated)
inactive: growth inhibition [1] -0.655% | growth inhibition [2] 5.78% | viability increase [3] 0.3% | viability [4] 108% | viability [5] 104% | inhibition [6] 0.345% | RAM network inhibition [7] 2.67%

O=C(Cn1cnc2c(nnn2Cc2ccc(Cl)cc2)c1=O)N1CCN(c2ccccc2)CC1
inactive: growth inhibition [1] -7.16% | growth inhibition [2] -12.6% | viability increase [3] 3.63% | viability [4] 82.3% | viability [5] 80.5% | inhibition [6] 1.98% | RAM network inhibition [7] 6.43%

Cc1ccc2oc(=O)c3cnn(CC(=O)Nc4ccccc4N4CCN(C)CC4)c3c2c1
inactive: growth inhibition [1] 0.52% | growth inhibition [2] -25.3% | viability increase [3] -6.16% | inhibition [6] -0.415% | RAM network inhibition [7] -0.65%
active: viability [4] 8.9% | viability [5] 6.03%

COc1ccc(Cl)cc1S(=O)(=O)n1ccnc1C(C)C
inactive: growth inhibition [1] -8.68% | growth inhibition [2] -13% | viability increase [3] -2.46% | viability [4] 102% | viability [5] 93.3% | inhibition [6] 1.74% | RAM network inhibition [7] 2.15%

CCOC(=O)N1CCN(C(=O)CSc2nnc(Cn3c(=O)sc4ccccc43)n2C)CC1
inactive: growth inhibition [1] -12.9% | growth inhibition [2] -13% | viability increase [3] -2.25% | viability [4] 98.4% | viability [5] 95.8% | inhibition [6] 1.69% | RAM network inhibition [7] 1.9%

CCC(CC)C(=O)Nc1cc(=O)n(C)c(=O)n1C
inactive: growth inhibition [1] -3.07% | growth inhibition [2] 8.82% | viability increase [3] -0.82% | viability [4] 92.8% | viability [5] 87.4% | inhibition [6] 0.18% | RAM network inhibition [7] -2.19%

Cc1onc(-c2ccccc2Cl)c1C(=O)Nc1ccc(S(=O)(=O)N2CCCC2)cc1
inactive: growth inhibition [1] 0.03% | growth inhibition [2] 9.99% | viability increase [3] -2.15% | viability [4] 86.3% | viability [5] 81.2% | inhibition [6] 1.72% | RAM network inhibition [7] 4.75%

CCN1CCCC1CNC(=O)Cn1cc2c(n1)CCC(C)C2 (configuration not stated)
inactive: growth inhibition [1] -3.58% | growth inhibition [2] 0.66% | viability increase [3] -1.37% | viability [4] 91.7% | viability [5] 100% | inhibition [6] 0.72% | RAM network inhibition [7] 1.7%

CCOc1ccc(N(CC(=O)NCCCOC)S(C)(=O)=O)cc1
inactive: growth inhibition [1] 4.66% | growth inhibition [2] 3.23% | viability increase [3] -2.35% | viability [4] 98.9% | viability [5] 101% | inhibition [6] 0.95% | RAM network inhibition [7] 2.73%

O=C1C(C=NCCCN2CCOCC2)=C(O)c2ccccc21
inactive: growth inhibition [1] -1.9% | growth inhibition [2] 10.5% | viability increase [3] -4.78% | viability [4] 98.6% | viability [5] 90.2% | inhibition [6] 0.71% | RAM network inhibition [7] 5.89%

O=C(O)c1cccnc1SC1CC(=O)N(c2cccc(C(F)(F)F)c2)C1=O (configuration not stated)
inactive: growth inhibition [1] -15.3% | growth inhibition [2] -3.59% | viability increase [3] 0.62% | viability [4] 103% | viability [5] 101% | inhibition [6] 1.56% | RAM network inhibition [7] 3.58%

CC12CCC(C(=O)Nc3ccc4c(c3)OCCO4)(OC1=O)C2(C)C (configuration not stated)
inactive: growth inhibition [1] -20.5% | growth inhibition [2] -5.64% | viability increase [3] -0.01% | viability [4] 93.7% | viability [5] 97.8% | inhibition [6] 1.28% | RAM network inhibition [7] -0.36%

Nc1nc(NC(=O)c2ccco2)nn1-c1ccccc1
inactive: growth inhibition [1] -11.7% | growth inhibition [2] 1.96% | viability increase [3] -2.61% | viability [4] 93.8% | viability [5] 98.6% | inhibition [6] -0.025% | RAM network inhibition [7] 5.17%

CCCN(CC1CC1)S(=O)(=O)c1ccc(S(N)(=O)=O)cc1
inactive: growth inhibition [1] -8.54% | growth inhibition [2] 0.87% | viability increase [3] -1.41% | viability [4] 100% | viability [5] 90.3% | inhibition [6] 0.505% | RAM network inhibition [7] 1.48%

O=C(Nc1nnc(-c2ccc(Cl)cc2)o1)c1ccccc1Br
inactive: growth inhibition [1] 0.92% | growth inhibition [2] 20.1% | viability increase [3] -3.81% | viability [4] 68.8% | viability [5] 60.9% | inhibition [6] 0.69% | RAM network inhibition [7] 1.62%

COc1ccc(N(CC(=O)Nc2nc3ccc(C)cc3s2)S(=O)(=O)c2c(C)nn(C)c2C)cc1
inactive: growth inhibition [1] -5.89% | growth inhibition [2] -16.3% | viability increase [3] -7.24% | viability [4] 64.9% | viability [5] 57.1% | inhibition [6] 1.33% | RAM network inhibition [7] 6.79%

O=C(Nc1nc2ccc(Cl)cc2s1)c1ccc(Br)o1
inactive: growth inhibition [1] -6.29% | growth inhibition [2] -6.11% | viability increase [3] -2.25% | viability [4] 82.3% | viability [5] 82.7% | inhibition [6] 2.08% | RAM network inhibition [7] 5.17%

COC(=O)CN1C(=O)C(O)(CC(=O)c2cccc(Br)c2)c2ccccc21 (configuration not stated)
inactive: growth inhibition [1] -6.81% | growth inhibition [2] -10.7% | viability increase [3] -4.39% | viability [4] 90.9% | viability [5] 86.9% | inhibition [6] 1.2% | RAM network inhibition [7] 2.42%

CN1CCN(C(=O)c2ccccc2NC(=O)c2cccs2)CC1
inactive: growth inhibition [1] -11% | growth inhibition [2] -8.35% | viability increase [3] -2.33% | viability [4] 98.5% | viability [5] 91.7% | inhibition [6] 0.45% | RAM network inhibition [7] 2.03%

O=c1c2c3c(sc2nc2n1CCCCC2)CCCCC3
inactive: growth inhibition [1] -11.5% | growth inhibition [2] -20.9% | viability increase [3] 0.17% | viability [4] 91.3% | viability [5] 91.7% | inhibition [6] 1.92% | RAM network inhibition [7] 6.27%

NS(=O)(=O)c1ccc(CCNC2CC(=O)N(CCc3ccccc3)C2=O)cc1 (configuration not stated)
inactive: growth inhibition [1] -14.1% | growth inhibition [2] -16% | viability increase [3] 1.79% | viability [4] 98% | viability [5] 99.9% | inhibition [6] 0.24% | RAM network inhibition [7] 1.42%

CCN1C(=O)C(O)(CC(=O)c2ccc3c(c2)OCCO3)c2ccccc21 (configuration not stated)
inactive: growth inhibition [1] -0.735% | growth inhibition [2] -5.33% | viability increase [3] -2.07% | viability [4] 99.1% | viability [5] 94% | inhibition [6] 0.24% | RAM network inhibition [7] 5.92%

CC1CCCCC1NC(=O)CCS(=O)(=O)c1cccc2nonc12 (configuration not stated)
inactive: growth inhibition [1] -0.105% | growth inhibition [2] 2.68% | viability increase [3] -2.34% | viability [4] 98.9% | viability [5] 102% | inhibition [6] -0.06% | RAM network inhibition [7] 0.88%

COc1ccc(CCNC(=O)CCS(=O)(=O)c2cccc3nsnc23)cc1OC
inactive: growth inhibition [1] -10.1% | growth inhibition [2] -13.1% | viability increase [3] -2.17% | viability [4] 96.4% | viability [5] 97.5% | inhibition [6] 0.45% | RAM network inhibition [7] 3.1%

CCCc1cc(=O)[nH]c(SCC(=O)NC2CCCCC2)n1
inactive: growth inhibition [1] 2.37% | growth inhibition [2] 0.01% | viability increase [3] -1.41% | viability [4] 89.5% | viability [5] 94.8% | inhibition [6] 0.82% | RAM network inhibition [7] 0.46%

CN1CCN(c2cc3c(c4c2[nH]c2ccccc24)C(=O)CC(C)(C)C3)CC1
active: viability [4] 1.73% | viability [5] 1.58%
inactive: growth inhibition [1] -15.3% | growth inhibition [2] 4.61% | viability increase [3] -8.46% | inhibition [6] 0.76% | RAM network inhibition [7] 0.78%

Cc1noc(C)c1S(=O)(=O)N1CCC(C(=O)N2CCC(N3CCCCC3)CC2)CC1
inactive: growth inhibition [1] -7.79% | growth inhibition [2] 2.65% | viability increase [3] 0.18% | viability [4] 101% | viability [5] 102% | inhibition [6] 1.78% | RAM network inhibition [7] -0.93%

CCOC(=O)CN1Cc2cccc(C(=O)O)c2C1=O
inactive: growth inhibition [1] -13.8% | growth inhibition [2] -18.1% | viability increase [3] -0.75% | viability [4] 95.6% | viability [5] 96.3% | inhibition [6] 0.535% | RAM network inhibition [7] 1.31%

Cc1cc(C)c(OCC(=O)Nc2cccc(NC(=O)c3ccco3)c2)c(Br)c1
inactive: growth inhibition [1] -3.62% | growth inhibition [2] 4.23% | viability increase [3] -3.03% | viability [4] 56.1% | viability [5] 60.8% | inhibition [6] 0.45% | RAM network inhibition [7] 3.46%

COc1cccc(C2CC(c3cccc(Br)c3)n3nc(N)nc3N2)c1 (configuration not stated)
inactive: growth inhibition [1] 2.54% | growth inhibition [2] 4.69% | viability increase [3] -0.49% | viability [4] 96.7% | viability [5] 90.3% | inhibition [6] 0.475% | RAM network inhibition [7] 5.95%

CCOc1ccc2nc(NC(=O)c3ccoc3C)sc2c1
inactive: growth inhibition [1] 1.53% | growth inhibition [2] -12.2% | viability increase [3] -6.35% | inhibition [6] 1.03% | RAM network inhibition [7] 2.4%
active: viability [4] 19.1% | viability [5] 17.1%

Cc1cc(-c2nc3ncccc3o2)ccc1NC(=O)CC(C)C
inactive: growth inhibition [1] -3.98% | growth inhibition [2] -5.53% | viability increase [3] -0.17% | viability [4] 108% | viability [5] 90% | inhibition [6] 1.06% | RAM network inhibition [7] 0.92%

COc1ccc(-c2nc(C#N)c(NCCCN3CCOCC3)o2)cc1
inactive: growth inhibition [1] 0.22% | growth inhibition [2] -5.34% | viability increase [3] -0.09% | viability [4] 103% | viability [5] 94% | inhibition [6] 1.28% | RAM network inhibition [7] 0.89%

O=C(Nc1nc(-c2ccco2)c(-c2ccco2)s1)C1CC(=O)N(c2ccc3c(c2)OCCO3)C1 (configuration not stated)
inactive: growth inhibition [1] -14.8% | growth inhibition [2] -20.3% | viability increase [3] -3.72% | viability [4] 76.5% | viability [5] 78.8% | inhibition [6] 2.66% | RAM network inhibition [7] 4.02%

COC(=O)Cn1c(CN2CCc3ccccc3C2)nc2c1c(=O)n(C)c(=O)n2C
inactive: growth inhibition [1] -4.78% | growth inhibition [2] 0.56% | viability increase [3] -1.18% | viability [4] 95.6% | viability [5] 96.2% | inhibition [6] 1.31% | RAM network inhibition [7] 8.74%
